From ChEMBL document CHEMBL4339195, “Di-aryl Sulfonamide Motif Adds π-Stacking Bulk in Negative Allosteric Modulators of the NMDA Receptor” (ACS Med Chem Lett, 2019)
Calls of active or inactive are those of the source. The calls are words filed in the database; no cut-off is given here.

Key:
[1] = target: T1, Glutamate NMDA receptor; Grin1/Grin2c (Rattus norvegicus) (UniProt P35439+Q00961); assay: Negative allosteric modulation of recombinant rat GluN1/GluN2C expressed in Xenopus laevis oocytes assessed as inhibition of glutamate/glycine-induced current response at 30 uM at -40 mV holding potential by two-electrode voltage clamp method relative to glutamate/glycine; assay type: cell-based; details: for residual activity: values are per cent of control
Outline: (§1)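 Oocytes recorded while the drug is co-applied with a maximally effective 100 µM glutamate plus 30 µM glycine. Response is expressed as percent of the glutamate/glycine control. IC50 comes from a Hill fit to the average composite concentration-response curve. 8-16 oocytes from 2-3 frogs per compound and receptor.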

[2] = target: T2, Ionotropic glutamate receptor NMDA 1/2D (Rattus norvegicus) (UniProt P35439+Q62645); assay: Negative allosteric modulation of recombinant rat GluN1/GluN2D expressed in Xenopus laevis oocytes assessed as inhibition of glutamate/glycine-induced current response at saturated concentration at -40 mV holding potential by two-electrode voltage clamp method relative to glutamate/glycine; assay type: cell-based
Outline: (§2)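 Hill fit of the composite concentration-response curve in oocytes, with agonist 100 µM glutamate plus 30 µM glycine. Residual response in saturating compound is either fixed at 0 or fitted. 8-16 oocytes from 2-3 frogs.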

[3] = target: T1, Glutamate NMDA receptor; Grin1/Grin2c (Rattus norvegicus); assay: Negative allosteric modulation of recombinant rat GluN1/GluN2C expressed in Xenopus laevis oocytes assessed as inhibition of glutamate/glycine-induced current response at saturated concentration at -40 mV holding potential by two-electrode voltage clamp method relative to glutamate/glycine; assay type: cell-based; outline: as §2
[4] = target: T2, Ionotropic glutamate receptor NMDA 1/2D (Rattus norvegicus); assay: Negative allosteric modulation of recombinant rat GluN1/GluN2D expressed in Xenopus laevis oocytes assessed as inhibition of glutamate/glycine-induced current response at 30 uM at -40 mV holding potential by two-electrode voltage clamp method relative to glutamate/glycine; assay type: cell-based; details: for residual activity: values are per cent of control; outline: as §1
[5] = target: Ionotropic glutamate receptor NMDA 1/2D (Rattus norvegicus, UniProt P35439+Q62645); assay: Negative allosteric modulation of recombinant rat GluN1/GluN2D expressed in Xenopus laevis oocytes assessed as inhibition of glutamate/glycine-induced current response at -40 mV holding potential by two-electrode voltage clamp method; assay type: cell-based; outline: as §1
[6] = target: T1, Glutamate NMDA receptor; Grin1/Grin2c (Rattus norvegicus); assay: Potency index, ratio of NP11999 IC50 to test compound IC50 for negative allosteric modulation of recombinant rat GluN1/GluN2C expressed in Xenopus laevis oocytes assessed as inhibition of glutamate/glycine-induced current response; assay type: cell-based
[7] = target: T2, Ionotropic glutamate receptor NMDA 1/2D (Rattus norvegicus); assay: Potency index, ratio of NP11999 IC50 to test compound IC50 for negative allosteric modulation of recombinant rat GluN1/GluN2D expressed in Xenopus laevis oocytes assessed as inhibition of glutamate/glycine-induced current response; assay type: cell-based
[8] = target: Glutamate NMDA receptor; Grin1/Grin2c (Rattus norvegicus, UniProt P35439+Q00961); assay: Negative allosteric modulation of recombinant rat GluN1/GluN2C expressed in Xenopus laevis oocytes assessed as inhibition of glutamate/glycine-induced current response at -40 mV holding potential by two-electrode voltage clamp method; assay type: cell-based; outline: as §1
[9] = target: T3, Glutamate NMDA receptor; Grin1/Grin2a (Rattus norvegicus) (UniProt P35439+Q00959); assay: Negative allosteric modulation of recombinant rat GluN1/GluN2A expressed in Xenopus laevis oocytes assessed as residual glutamate/glycine-induced current response at 30 uM at -40 mV holding potential by two-electrode voltage clamp method relative to glutamate/glycine
[10] = target: T1, Glutamate NMDA receptor; Grin1/Grin2c (Rattus norvegicus); assay: Negative allosteric modulation of recombinant rat GluN1/GluN2C expressed in Xenopus laevis oocytes assessed as remaining glutamate/glycine-induced current response at 10 uM at -40 mV holding potential by two-electrode voltage clamp method relative to glutamate/glycine
[11] = target: T4, 5-hydroxytryptamine receptor 3A (Rattus norvegicus) (UniProt P35563); assay: Negative allosteric modulation of rat 5HT3A expressed in Xenopus laevis oocytes assessed as inhibition of serotonin-induced current response at 30 uM at -40 mV holding potential by two-electrode voltage clamp method relative to serotonin alone; assay type: cell-based
T4 sequence (whole entry): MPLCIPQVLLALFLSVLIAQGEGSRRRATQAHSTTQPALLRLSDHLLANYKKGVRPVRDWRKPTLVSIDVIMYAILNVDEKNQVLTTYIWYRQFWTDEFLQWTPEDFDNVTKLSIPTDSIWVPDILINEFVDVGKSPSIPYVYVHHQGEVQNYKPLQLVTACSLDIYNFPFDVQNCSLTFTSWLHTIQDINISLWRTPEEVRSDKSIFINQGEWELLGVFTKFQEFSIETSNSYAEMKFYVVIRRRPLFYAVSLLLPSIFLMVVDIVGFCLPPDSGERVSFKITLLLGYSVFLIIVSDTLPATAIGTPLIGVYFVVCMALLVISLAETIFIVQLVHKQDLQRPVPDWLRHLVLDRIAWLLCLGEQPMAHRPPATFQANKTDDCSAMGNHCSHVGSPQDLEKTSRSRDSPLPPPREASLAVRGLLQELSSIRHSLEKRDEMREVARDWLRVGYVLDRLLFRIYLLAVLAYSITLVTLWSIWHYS
Outline: (§3)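 Oocyte two-electrode voltage clamp at -40 mV holding. Test compound co-applied with agonist; response given as percent of the mean of control and recovery currents to agonist alone. Agonists: 100 µM glutamate (AMPA, kainate), 100 µM GABA (GABA receptors), 100 µM glycine (glycine receptor), 100 µM serotonin (5-HT3A), 9 µM ATP (P2X), 1 µM acetylcholine (nicotinic).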

[12] = target: CHRNA1/CHRNB1/CHRNG/CHRND (Rattus norvegicus) (UniProt P25109+P25108+P25110+P18916); assay: Negative allosteric modulation of rat alpha1betagammadelta nACHR expressed in Xenopus laevis oocytes assessed as inhibition of acetylcholine-induced current response at 30 uM at -40 mV holding potential by two-electrode voltage clamp method relative to acetylcholine alone; assay type: cell-based; outline: as §3
Rattus norvegicus [13] = species on record: Rattus norvegicus; assay: Negative allosteric modulation of rat GABAA alpha1beta2gamma2S expressed in Xenopus laevis oocytes assessed as inhibition of GABA-induced current response at 30 uM at -40 mV holding potential by two-electrode voltage clamp method relative to GABA alone; assay type: cell-based; outline: as §3
[14] = target: T2, Ionotropic glutamate receptor NMDA 1/2D (Rattus norvegicus); assay: Negative allosteric modulation of recombinant rat GluN1/GluN2D expressed in Xenopus laevis oocytes assessed as residual glutamate/glycine-induced current response at 10 uM at -40 mV holding potential by two-electrode voltage clamp method relative to glutamate/glycine
[15] = test system: Glutamate receptor 4 (Homo sapiens), P48058 [L505Y]; assay: Negative allosteric modulation of human GluA4 L505Y mutant expressed in Xenopus laevis oocytes assessed as inhibition of glutamate-induced current response at 30 uM at -40 mV holding potential by two-electrode voltage clamp method relative to glutamate alone; assay type: cell-based; outline: as §3
[16] = test system: Glutamate receptor 3 (Homo sapiens), P42263 [L513Y]; assay: Negative allosteric modulation of human GluA3 L513Y mutant expressed in Xenopus laevis oocytes assessed as inhibition of glutamate-induced current response at 30 uM at -40 mV holding potential by two-electrode voltage clamp method relative to glutamate alone; assay type: cell-based; outline: as §3
Rattus norvegicus [17] = species on record: Rattus norvegicus; assay: Negative allosteric modulation of rat GABAA rho expressed in Xenopus laevis oocytes assessed as inhibition of GABA-induced current response at 30 uM at -40 mV holding potential by two-electrode voltage clamp method relative to GABA alone; assay type: cell-based; outline: as §3
Homo sapiens = species on record: Homo sapiens; assay: Negative allosteric modulation of human GluA2 R607Q mutant expressed in Xenopus laevis oocytes assessed as inhibition of glutamate-induced current response at 30 uM at -40 mV holding potential by two-electrode voltage clamp method relative to glutamate alone; assay type: cell-based; outline: as §3
[18] = target: Glutamate receptor 1 (Rattus norvegicus) (UniProt P19490); assay: Negative allosteric modulation of recombinant rat GluA1 expressed in Xenopus laevis oocytes assessed as inhibition of glutamate-induced current response at 30 uM at -40 mV holding potential by two-electrode voltage clamp method relative to glutamate alone; assay type: cell-based; outline: as §3
[19] = target: T5, Glycine receptor subunit alpha-1 (Rattus norvegicus) (UniProt P07727); assay: Negative allosteric modulation of rat glycine alpha1 expressed in Xenopus laevis oocytes assessed as inhibition of glycine-induced current response at 30 uM at -40 mV holding potential by two-electrode voltage clamp method relative to glycine alone; assay type: cell-based; outline: as §3
T5 sequence (whole entry): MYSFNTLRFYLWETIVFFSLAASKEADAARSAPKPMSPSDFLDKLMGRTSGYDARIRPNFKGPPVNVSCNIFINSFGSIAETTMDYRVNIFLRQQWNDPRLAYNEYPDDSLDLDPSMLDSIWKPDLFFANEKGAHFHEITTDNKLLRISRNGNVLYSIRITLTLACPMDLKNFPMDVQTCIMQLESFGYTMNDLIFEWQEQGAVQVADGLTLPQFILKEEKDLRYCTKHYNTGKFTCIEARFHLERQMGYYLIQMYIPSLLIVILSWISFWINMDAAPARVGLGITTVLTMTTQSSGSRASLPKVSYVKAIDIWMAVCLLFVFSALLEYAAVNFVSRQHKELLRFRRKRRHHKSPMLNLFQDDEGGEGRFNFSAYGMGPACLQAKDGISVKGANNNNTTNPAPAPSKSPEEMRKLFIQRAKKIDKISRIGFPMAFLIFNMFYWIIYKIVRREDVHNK

[20] = target: Glutamate receptor ionotropic, kainate 2 (Rattus norvegicus) (UniProt P42260); assay: Negative allosteric modulation of rat GluK2 expressed in Xenopus laevis oocytes assessed as inhibition of glutamate-induced current response at 30 uM at -40 mV holding potential in presence of concanavalin A by two-electrode voltage clamp method relative to glutamate alone; assay type: cell-based; outline: as §3
[21] = target: Glutamate NMDA receptor; Grin1/Grin2a (Rattus norvegicus, UniProt P35439+Q00959); assay: Negative allosteric modulation of recombinant rat GluN1/GluN2A expressed in Xenopus laevis oocytes assessed as inhibition of glutamate/glycine-induced current response at -40 mV holding potential by two-electrode voltage clamp method; assay type: cell-based; outline: as §1
[22] = target: T3, Glutamate NMDA receptor; Grin1/Grin2a (Rattus norvegicus); assay: Negative allosteric modulation of recombinant rat GluN1/GluN2A expressed in Xenopus laevis oocytes assessed as remaining glutamate/glycine-induced current response at 6 uM at -40 mV holding potential by two-electrode voltage clamp method relative to glutamate/glycine

Chain of Glutamate receptor 1 (Rattus norvegicus) (P19490 whole entry): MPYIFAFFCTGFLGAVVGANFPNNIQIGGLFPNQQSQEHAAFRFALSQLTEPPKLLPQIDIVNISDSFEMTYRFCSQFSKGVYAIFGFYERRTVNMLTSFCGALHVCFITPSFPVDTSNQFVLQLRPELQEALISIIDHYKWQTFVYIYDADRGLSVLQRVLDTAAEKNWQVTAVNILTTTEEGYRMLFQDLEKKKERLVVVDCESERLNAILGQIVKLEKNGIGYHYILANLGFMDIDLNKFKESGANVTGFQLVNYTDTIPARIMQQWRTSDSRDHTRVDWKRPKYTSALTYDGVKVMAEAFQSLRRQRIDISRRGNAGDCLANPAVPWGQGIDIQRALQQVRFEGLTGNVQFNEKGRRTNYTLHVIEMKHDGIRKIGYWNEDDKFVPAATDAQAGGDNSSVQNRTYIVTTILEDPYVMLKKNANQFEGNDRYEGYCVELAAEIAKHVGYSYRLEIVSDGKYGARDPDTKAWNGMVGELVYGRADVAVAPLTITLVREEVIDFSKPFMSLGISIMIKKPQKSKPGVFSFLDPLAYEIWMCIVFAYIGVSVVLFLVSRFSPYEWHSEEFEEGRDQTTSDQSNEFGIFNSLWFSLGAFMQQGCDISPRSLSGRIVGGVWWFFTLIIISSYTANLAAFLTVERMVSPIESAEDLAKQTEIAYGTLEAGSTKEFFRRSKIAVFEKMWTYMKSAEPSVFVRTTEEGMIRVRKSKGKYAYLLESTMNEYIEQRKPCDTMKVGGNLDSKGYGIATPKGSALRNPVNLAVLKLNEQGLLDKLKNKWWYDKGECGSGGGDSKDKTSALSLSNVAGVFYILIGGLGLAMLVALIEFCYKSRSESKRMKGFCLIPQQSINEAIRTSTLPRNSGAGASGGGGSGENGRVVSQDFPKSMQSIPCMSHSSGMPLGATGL
Chain of Glutamate receptor 3 (Homo sapiens), P42263 [L513Y] (P42263 whole entry L513Y): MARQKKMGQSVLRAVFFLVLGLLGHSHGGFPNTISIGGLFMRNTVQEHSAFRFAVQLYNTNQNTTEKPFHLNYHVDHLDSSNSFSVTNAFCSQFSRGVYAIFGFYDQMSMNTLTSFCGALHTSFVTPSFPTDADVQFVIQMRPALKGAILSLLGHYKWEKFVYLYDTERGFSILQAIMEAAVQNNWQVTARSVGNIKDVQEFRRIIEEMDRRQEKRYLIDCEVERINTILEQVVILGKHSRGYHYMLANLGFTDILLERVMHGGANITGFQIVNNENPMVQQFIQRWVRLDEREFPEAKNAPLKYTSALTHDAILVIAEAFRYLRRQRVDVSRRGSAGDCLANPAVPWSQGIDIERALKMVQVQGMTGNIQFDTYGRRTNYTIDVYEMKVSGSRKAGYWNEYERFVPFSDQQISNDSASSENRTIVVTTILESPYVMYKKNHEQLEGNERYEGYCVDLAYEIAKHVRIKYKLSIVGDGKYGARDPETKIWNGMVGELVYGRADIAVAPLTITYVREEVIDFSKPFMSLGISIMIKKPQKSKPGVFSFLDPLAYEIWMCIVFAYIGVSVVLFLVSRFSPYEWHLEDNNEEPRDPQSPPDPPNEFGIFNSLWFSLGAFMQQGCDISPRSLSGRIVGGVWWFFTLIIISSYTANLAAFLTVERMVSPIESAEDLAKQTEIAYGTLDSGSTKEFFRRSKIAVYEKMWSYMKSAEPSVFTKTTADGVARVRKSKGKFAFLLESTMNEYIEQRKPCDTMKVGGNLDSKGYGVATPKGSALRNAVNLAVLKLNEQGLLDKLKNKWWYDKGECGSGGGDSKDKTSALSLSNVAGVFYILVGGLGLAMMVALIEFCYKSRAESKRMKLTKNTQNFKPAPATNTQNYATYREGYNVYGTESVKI
Chain of Glutamate receptor 4 (Homo sapiens), P48058 [L505Y] (P48058 whole entry L505Y): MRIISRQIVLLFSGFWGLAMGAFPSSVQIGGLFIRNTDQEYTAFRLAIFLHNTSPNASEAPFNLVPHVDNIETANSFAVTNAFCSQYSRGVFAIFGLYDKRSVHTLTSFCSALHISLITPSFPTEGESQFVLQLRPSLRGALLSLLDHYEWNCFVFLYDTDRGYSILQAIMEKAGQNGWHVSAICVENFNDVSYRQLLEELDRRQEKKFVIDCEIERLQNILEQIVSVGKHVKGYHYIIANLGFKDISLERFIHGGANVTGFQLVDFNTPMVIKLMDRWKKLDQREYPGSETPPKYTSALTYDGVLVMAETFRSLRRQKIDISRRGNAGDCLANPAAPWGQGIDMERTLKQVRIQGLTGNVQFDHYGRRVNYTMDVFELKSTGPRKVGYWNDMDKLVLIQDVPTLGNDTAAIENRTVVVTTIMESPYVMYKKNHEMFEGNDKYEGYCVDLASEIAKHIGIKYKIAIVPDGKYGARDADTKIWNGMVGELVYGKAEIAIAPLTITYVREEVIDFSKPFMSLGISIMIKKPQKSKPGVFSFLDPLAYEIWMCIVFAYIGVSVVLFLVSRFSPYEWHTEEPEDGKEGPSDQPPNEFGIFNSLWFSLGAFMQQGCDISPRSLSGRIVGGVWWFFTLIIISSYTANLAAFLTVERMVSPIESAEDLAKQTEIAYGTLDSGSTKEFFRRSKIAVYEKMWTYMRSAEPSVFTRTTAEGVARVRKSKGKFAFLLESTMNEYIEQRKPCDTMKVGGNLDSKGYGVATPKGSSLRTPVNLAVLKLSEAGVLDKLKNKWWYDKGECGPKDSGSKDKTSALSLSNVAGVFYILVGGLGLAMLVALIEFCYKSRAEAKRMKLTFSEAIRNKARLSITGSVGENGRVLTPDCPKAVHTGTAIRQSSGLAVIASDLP
Chain of Glutamate receptor ionotropic, kainate 2 (Rattus norvegicus) (P42260 whole entry): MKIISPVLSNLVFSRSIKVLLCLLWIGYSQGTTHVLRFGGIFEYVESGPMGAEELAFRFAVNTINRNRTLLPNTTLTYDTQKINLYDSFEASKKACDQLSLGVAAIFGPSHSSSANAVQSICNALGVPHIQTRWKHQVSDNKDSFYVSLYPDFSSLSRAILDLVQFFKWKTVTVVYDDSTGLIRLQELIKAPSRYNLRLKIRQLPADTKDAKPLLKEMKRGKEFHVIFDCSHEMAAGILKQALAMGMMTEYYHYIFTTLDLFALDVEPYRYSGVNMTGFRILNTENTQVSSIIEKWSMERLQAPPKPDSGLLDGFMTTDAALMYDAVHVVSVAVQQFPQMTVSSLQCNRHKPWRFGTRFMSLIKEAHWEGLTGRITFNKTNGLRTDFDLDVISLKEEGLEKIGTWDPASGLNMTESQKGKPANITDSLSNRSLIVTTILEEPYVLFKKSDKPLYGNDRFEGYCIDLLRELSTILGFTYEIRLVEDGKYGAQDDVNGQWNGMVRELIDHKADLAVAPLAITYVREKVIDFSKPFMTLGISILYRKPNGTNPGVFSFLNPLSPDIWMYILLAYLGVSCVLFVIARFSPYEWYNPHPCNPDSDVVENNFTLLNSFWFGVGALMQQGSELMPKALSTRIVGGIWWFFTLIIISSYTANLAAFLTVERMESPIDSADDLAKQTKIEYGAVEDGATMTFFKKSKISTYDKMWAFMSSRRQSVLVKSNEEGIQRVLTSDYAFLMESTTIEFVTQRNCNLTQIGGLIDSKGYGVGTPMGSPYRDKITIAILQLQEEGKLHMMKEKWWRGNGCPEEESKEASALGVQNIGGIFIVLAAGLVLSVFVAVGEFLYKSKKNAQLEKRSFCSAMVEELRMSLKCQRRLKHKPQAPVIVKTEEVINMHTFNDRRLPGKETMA

Structure (SMILES) | inhibition [2] | inhibition [3] | IC50 [5] | residual activity [1] | IC50 [8] | residual activity [4] | further results
CCN(CC)C(=O)Oc1ccc(C(=O)Nc2ccc(CCNS(=O)(=O)c3ccc(F)c(Cl)c3)cc2)cc1 | 0% | 0% |  |  |  |  | inhibition [1]: 21%; inhibition [4]: 26%
CCN(CC)C(=O)Oc1ccc(C(=O)Nc2cccc(CCNS(=O)(=O)c3ccc(F)c(Cl)c3)c2)cc1 | 0% | 0% | 1.3 µM | 41% | 2.4 µM | 28% | Ratio IC50 [6]: < 6; Ratio IC50 [7]: < 6
CCN(CC)C(=O)Oc1ccc(C(=O)Nc2ccc(CNS(=O)(=O)c3ccccc3)cc2)cc1 | 27% | 41% | 10 µM | 42% | 22 µM | 20% | 
CCN(CC)C(=O)Oc1ccc(C(=O)Nc2ccc(CNS(=O)(=O)c3cccnc3)cc2)cc1 | 0% | 0% | 24 µM | 58% | 35 µM | 45% | 
CCN(CC)C(=O)Oc1ccc(C(=O)Nc2cccc(CCNC(=O)c3ccccc3)c2)cc1 |  |  | 29 µM | 56% | 37 µM | 49% | residual activity [9]: 82%
O=C(NCc1ccc(C(=O)NNC(=O)c2ccccc2)cc1)c1ccc(F)c(Cl)c1 |  |  |  |  |  |  | residual activity [9]: 102%
CCN(CC)C(=O)Oc1ccc(C(=O)Nc2ccc(CCNS(=O)(=O)c3ccccc3)cc2)cc1 | 0% | 0% |  |  |  |  | inhibition [1]: 23%; inhibition [4]: 33%
CCN(CC)C(=O)Oc1ccc(C(=O)Nc2ccc(CCNS(=O)(=O)c3cccnc3)cc2)cc1 | 0% | 0% | 5.1 µM | 37% | 12 µM | 26% | 
CCN(CC)C(=O)Oc1ccc(C(=O)Nc2cccc(CNS(=O)(=O)c3cccnc3)c2)cc1 | 0% | 0% | 23 µM | 52% | 34 µM | 42% | 
CCN(CC)C(=O)Oc1ccc(C(=O)Nc2cccc3cc[nH]c23)cc1 |  |  | 2.2 µM |  | 3.7 µM |  | residual activity [10]: 24%; inhibition [11]: inactive; inhibition [12]: inactive; inhibition (Rattus norvegicus [13]): Active; residual activity [14]: 16%; inhibition [15]: Active; inhibition [16]: Active; inhibition (Rattus norvegicus [17]): Active; inhibition (Homo sapiens): Active; inhibition [18]: Active; inhibition [19]: inactive; inhibition [20]: Active
CCN(CC)C(=O)Oc1ccc(C(=O)Nc2cccc(C(=O)Nc3ccccc3)c2)cc1 |  |  | 8 µM |  |  |  | 
CCN(CC)C(=O)Oc1ccc(C(=O)Nc2ccc(C(=O)Nc3ccccc3)cc2)cc1 |  |  | > 100 µM |  |  |  | 
CCN(CC)C(=O)Oc1ccc(C(=O)Nc2cccc(CNS(=O)(=O)c3ccccc3)c2)cc1 | 0% | 0% | 29 µM | 60% | 45 µM | 46% | 
O=C(NNC(=O)c1ccc(CNS(=O)(=O)c2ccc(F)c(Cl)c2)cc1)c1ccccc1 |  |  |  | < 15% |  | < 15% | residual activity [10]: 95%; IC50 [21]: 0.17 µM; residual activity [14]: 88%; residual activity [22]: 5.1%
CCN(CC)C(=O)Oc1ccc(C(=O)Nc2ccccc2)cc1 |  |  | 5.8 to 6 µM |  | 8.6 µM |  | residual activity [10]: 49%; residual activity [14]: 37%
CCN(CC)C(=O)Oc1ccc(C(=O)Nc2cccc(CCNS(=O)(=O)c3cccnc3)c2)cc1 | 0% | 0% | 2.7 µM | 8.5% | 3.2 µM | 8.6% | Ratio IC50 [6]: < 6; Ratio IC50 [7]: < 6
